From ChEMBL document CHEMBL1129254, “3-[2-(N-phenylacetamide)]-1,5-benzodiazepines: orally active, binding selective CCK-A agonists” (J Med Chem, 1996) come the findings set out here.

Test [1] has as its system Mus musculus. Kind of test: Compound tested in vivo for mouse gallbladder emptying at 10 uM/kg, po. The format is functional.
The test system of test [2] is Mus musculus. Kind of test: Compound tested in vivo for mouse gallbladder emptying at 1.0 uM/kg, po. The format is functional.
Test [3] concerns the target T1, Gastrin/cholecystokinin type B receptor (Homo sapiens, UniProt P32239).
T1 sequence (P32239 whole entry): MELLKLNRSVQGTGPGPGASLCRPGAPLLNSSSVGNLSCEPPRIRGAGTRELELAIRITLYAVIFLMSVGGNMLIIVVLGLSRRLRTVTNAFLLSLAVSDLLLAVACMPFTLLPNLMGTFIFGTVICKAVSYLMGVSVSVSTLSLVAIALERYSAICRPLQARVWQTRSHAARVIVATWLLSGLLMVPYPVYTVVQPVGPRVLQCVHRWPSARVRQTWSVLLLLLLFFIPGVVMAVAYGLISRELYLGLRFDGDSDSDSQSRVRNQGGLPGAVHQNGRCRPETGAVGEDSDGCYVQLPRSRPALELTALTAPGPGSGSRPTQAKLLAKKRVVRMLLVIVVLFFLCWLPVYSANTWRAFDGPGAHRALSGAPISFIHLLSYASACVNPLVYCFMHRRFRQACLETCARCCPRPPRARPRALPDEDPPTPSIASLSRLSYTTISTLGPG
Nature of the test: Binding affinity against human Cholecystokinin type B receptor in CHO-K1 cells using [125I]-Bolton-Hunter CCK-8 as radioligand. The format is cell-based.

Test [4] relates to Mus musculus. Nature of the test: Compound tested in vivo for mouse gallbladder emptying at 0.1 uM/kg, ip. The format is functional.
The species named for a further test is Cavia porcellus. Kind of test: Relative efficacy determined by the maximal contraction observed at 30 uM, standardized to CCK-8. The format is functional. The method, boiled down: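 Isolated guinea pig gallbladder contraction. Maximal contraction at 30 μM test ligand expressed relative to CCK-8 (1 μM) = 1.0; n ≥ 3.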
In test [5] the target is T2, Cholecystokinin receptor type A (Cavia porcellus) (UniProt Q63931).
T2 sequence (whole entry): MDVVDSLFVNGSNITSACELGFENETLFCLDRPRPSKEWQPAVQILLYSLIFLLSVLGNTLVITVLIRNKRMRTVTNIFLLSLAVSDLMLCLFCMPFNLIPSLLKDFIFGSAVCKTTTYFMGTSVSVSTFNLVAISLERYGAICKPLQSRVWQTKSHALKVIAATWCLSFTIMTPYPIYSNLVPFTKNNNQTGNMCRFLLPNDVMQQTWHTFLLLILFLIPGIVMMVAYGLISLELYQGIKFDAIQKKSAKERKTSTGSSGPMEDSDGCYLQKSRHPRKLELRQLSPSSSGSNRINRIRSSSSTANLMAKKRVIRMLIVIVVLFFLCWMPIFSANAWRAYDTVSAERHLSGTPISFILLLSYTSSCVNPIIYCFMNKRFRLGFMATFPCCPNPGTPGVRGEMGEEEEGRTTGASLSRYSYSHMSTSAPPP
Nature of the test: In vitro agonist activity against Cholecystokinin type A receptor isolated from guinea pig gall bladder. The format is functional, tissue-based.

Test [6] addresses T3, Cholecystokinin receptor type A (Homo sapiens, UniProt P32238).
T3 sequence (P32238 whole entry): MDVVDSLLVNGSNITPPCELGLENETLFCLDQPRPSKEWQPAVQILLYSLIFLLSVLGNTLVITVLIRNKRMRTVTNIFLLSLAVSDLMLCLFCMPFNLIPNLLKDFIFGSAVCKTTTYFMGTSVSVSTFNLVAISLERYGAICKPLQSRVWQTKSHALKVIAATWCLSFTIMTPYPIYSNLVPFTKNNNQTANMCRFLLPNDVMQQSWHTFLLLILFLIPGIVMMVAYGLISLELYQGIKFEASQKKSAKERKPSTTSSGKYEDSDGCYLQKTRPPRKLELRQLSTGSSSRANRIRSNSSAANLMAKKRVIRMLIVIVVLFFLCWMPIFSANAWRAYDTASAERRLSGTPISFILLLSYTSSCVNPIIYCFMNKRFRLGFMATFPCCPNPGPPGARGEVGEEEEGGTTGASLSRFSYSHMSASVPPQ
Nature of the test: Binding affinity against human Cholecystokinin type A receptor in membrane preparation isolated from CHO-K1 cells stably transfected with cDNA of human CCK-A using [125I]-Bolton-Hunter CCK-8 as radioligand. The format is cell membranes.

Consider `CCC1(CC(=O)Nc2ccccc2)C(=O)N(CC(=O)N(c2ccccc2)C(C)C)c2ccccc2N(c2ccccc2)C1=O` (configuration not stated), for which the Activity with Mus musculus [1] is on record as 42%; in the test on Mus musculus [2] it was 45%; in the test with Mus musculus [4] it was 68%. Besides, the IC50 in test [3] is 794 nM. The compound further displayed an RE in the test filed under Cavia porcellus of 0.6. For the same compound, the ED50 in test [5] worked out at 780 nM.
With `CSCC[C@H](NC(=O)[C@H](Cc1ccc(OS(=O)(=O)O)cc1)NC(=O)[C@@H](N)CC(=O)O)C(=O)NCC(=O)N[C@@H](Cc1c[nH]c2ccccc12)C(=O)N[C@@H](CCSC)C(=O)N[C@@H](CC(=O)O)C(=O)N[C@@H](Cc1ccccc1)C(N)=O` [SINCALIDE], in the test filed under Cavia porcellus, the RE worked out at 1. In addition, in test [5], the ED50 amounted to 2 nM.
`CC(C)N(C(=O)CN1C(=O)C(OC(=O)Nc2ccccc2)C(=O)N(c2ccccc2)c2ccccc21)c1ccccc1` (configuration not stated) registered an RE in the test listed under Cavia porcellus of 0.2.
In test [3], `CC(C)N(C(=O)CN1C(=O)C(C)(NC(=O)Nc2ccccc2)C(=O)N(c2ccccc2)c2ccccc21)c1ccccc1` (configuration not stated) gave an IC50 of 282 nM. Moreover, in the test filed under Cavia porcellus, the RE stood at 0.5. The ED50 in test [5] was over 10000 nM.
As for `CC(C)N(C(=O)CN1C(=O)C(NC(=O)Cc2ccccc2)C(=O)N(c2ccccc2)c2ccccc21)c1ccccc1` (configuration not stated), the RE in the test listed under Cavia porcellus was found to be 0.3.
Still for that read-out and setting: then `CC(C)N(C(=O)CN1C(=O)C(NC(=O)Oc2ccccc2)C(=O)N(c2ccccc2)c2ccccc21)c1ccccc1` (configuration not stated), with 0.2.
In the test on Mus musculus [4], `CC(C)N(C(=O)CN1C(=O)C(NC(=O)Nc2ccccc2)C(=O)N(c2ccccc2)c2ccccc21)c1ccccc1` (configuration not stated) came in with an Activity of 78%. This compound returned an RE in the test listed under Cavia porcellus of 0.8. Moreover, in test [5], the ED50 was found to be 1600 nM.
For the compound `CC(C)N(C(=O)CN1C(=O)C(CC(=O)Nc2ccccc2)C(=O)N(c2ccccc2)c2ccccc21)c1ccccc1` (configuration not stated), the figures for the IC50 in test [6] and in test [3] were 155 nM and 832 nM, respectively. Also, the Activity is 34% in the test with Mus musculus [2] and 63% in the test with Mus musculus [4]. This compound also gave an RE in the test filed under Cavia porcellus of 0.5. In test [5], the ED50 is 430 nM.
Regarding `CC(C)N(C(=O)CN1C(=O)C(C)(CC(=O)Nc2ccccc2)C(=O)N(c2ccccc2)c2ccccc21)c1ccccc1` (configuration not stated), the Activity with Mus musculus [1] is given as 73%; in the test with Mus musculus [2] it was 36%; in the test with Mus musculus [4], 73%. Besides, the results for the IC50 in test [6] and in test [3] were 75.9 nM and 8320 nM, respectively. The same compound came in with an RE in the test listed under Cavia porcellus of 0.7. Also, in test [5], the ED50 amounted to 200 nM.
Turning to `CC(C)N(C(=O)CN1C(=O)C(CC(=O)Nc2ccccc2)(Cc2ccccc2)C(=O)N(c2ccccc2)c2ccccc21)c1ccccc1` (configuration not stated), the IC50 in test [6] was 389 nM; in test [3] it was 8910 nM.

In general, IC50 refers to the concentration at which inhibition is half-maximal.
